Key:
[1] = system: AR protein level in T98G cells; assay: AR downregulation in T98G cells by Western blotting; assay type: cell-based, human; settings: for AR downregulation activity at 50 nM / AR downregulation activity at 100 nM: 12 h; for AR protein level: 25, 50, and 100 nM
Procedure, shortened: (§1)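 Cells in 6-well plates treated with test compound or DMSO (T98G screens at 100 or 50 nM for 12 h). Lysed in RIPA with protease inhibitors (10 min on ice), spun at 10,000g for 10 min, protein by BCA. 50 µg resolved on 10% SDS-PAGE, transferred to PVDF, blocked 2 h in 5% milk/TBS-T. Anti-AR or anti-AR-V7 primary overnight at 4 °C, secondary 60 min at RT, chemiluminescence. Band gray values quantified.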

AR-V7 in T98G cells = assay: Mutated AR; assay type: cell-based, human; settings: Western blotting
Procedure, shortened: as §1

AR in U87 cells = assay: AR immunofluorescence assay in U87 cells; assay type: cell-based, human; settings: 50 nM, 12 h, compared to the control
Procedure, shortened: (§2)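 Cells were grown on coverslips for 24 h, then given test compound at 50 nM for 12 h. Fixed in 4% paraformaldehyde (10 min), permeabilized with 0.1% Triton X-100 (10 min) and blocked in 1% BSA (30 min). Anti-AR primary 1 h, fluorescent secondary 1 h, nuclei stained with DAPI 1 µg/mL for 10 min, then imaged by fluorescence microscopy.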

[2] = target: T1, α-crystallin (chaperone function domain of HSP27) (Bos taurus, UniProt P02470+P02510); assay: HSP27 chaperone activity assay; assay type: biochemical; settings: for inhibition of in vitro chaperone function of HSP27: 10 μM (Figure 3), α-crystallin present; for interference with DTT-induced insulin aggregation: without chaperone protein, 10 μM or below
T1 sequence (P02470 1-173): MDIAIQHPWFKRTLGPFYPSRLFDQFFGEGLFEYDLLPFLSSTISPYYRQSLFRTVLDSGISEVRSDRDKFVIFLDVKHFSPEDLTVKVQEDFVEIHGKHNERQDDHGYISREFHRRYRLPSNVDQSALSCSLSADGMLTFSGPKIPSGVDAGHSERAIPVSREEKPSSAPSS
T1 sequence (P02510 1-175): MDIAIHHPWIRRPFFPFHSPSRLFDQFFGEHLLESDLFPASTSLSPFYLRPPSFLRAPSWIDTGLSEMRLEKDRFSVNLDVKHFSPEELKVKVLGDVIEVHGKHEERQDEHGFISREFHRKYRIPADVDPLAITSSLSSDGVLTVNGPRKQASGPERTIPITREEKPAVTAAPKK
Procedure, shortened: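 Chaperone assay: insulin (from 1 mg/mL stock) with α-crystallin, the HSP27 chaperone domain (from 5 mg/mL stock), and test compound in PBS. Preincubated 5 min at 37 °C, then aggregation started with DTT (from 1 M stock). A400 read every 3 min for up to 2 h. Controls were insulin with or without α-crystallin in 0.1% DMSO. Three independent experiments, each in triplicate; mean curves.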

[3] = system: AR protein level in U87 cells; assay: AR downregulation in U87 cells by Western blotting; assay type: cell-based, human; settings: 25, 50, and 100 nM
Procedure, shortened: as §1

AR in T98G cells = assay: AR immunofluorescence assay in T98G cells; assay type: cell-based, human; settings: 50 nM, 12 h, compared to the control
Procedure, shortened: as §2

Maximum-tolerated dose = assay type: in vivo; settings: 100 mg/kg per day IP for 10 days; for body weight growth rate / hematology, profile of the blood / tissue staining (H&E) of kidney, spleen, lung, liver, and heart: vs control group
Procedure, shortened: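 Twelve C57BL/6 mice randomised into three groups (vehicle DMSO, or test compound in PBS), dosed IP daily and euthanised after 10 days. Body weight recorded daily. Nonfasted cardiac blood drawn immediately after euthanasia for automated haematology analysis. Heart, liver, spleen, lung and kidney rinsed in PBS, formalin-fixed, ethanol-dehydrated, xylene-cleared, paraffin-embedded and H&E-stained.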

U87 xenograft tumor = U87 xenograft tumor model in nude mice; assay type: in vivo; settings: for nude mice body weight / tumor size / tumor weight: 20 mg/kg IP every other day; for nude mice body weight / tumor size: 2 weeks; for tumor size / tumor weight / AR protein level in tumors: vs control; for tumor weight: end of experiment; for AR protein level in tumors: 20 mg/kg IP, Western blotting of tumor lysates
Procedure, shortened: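 Nude mice (5–6 weeks) received U87 cells (5 × 10^6 in PBS) subcutaneously into both flanks; n = 4/group, 8 tumors/group. At about 50 mm3, mice got vehicle (DMSO) or test compound 20 mg/kg in PBS IP three times weekly for 14 days. Calipers three times weekly, V = 2/3 d1 × d2², body weight recorded. At end: CO2 euthanasia, tumors weighed, two tumors per mouse pooled and homogenized in RIPA for AR blotting.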

[4] = system: AR-overexpressed GBM cell lines U87 and T98G; assay type: cell-based, human; settings: summary of Table 1
Procedure, shortened: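 MTT assay in T98G and U87 cells kept in RPMI1640 or DMEM with 10% FBS and penicillin/streptomycin at 37 °C, 5% CO2. MTT 1 mg/mL for 2 h at 37 °C, formazan dissolved in DMSO, A570 read. Eight replicates; IC50 by nonlinear regression.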

COc1ccc(OC)c(COc2cc(NC(=O)c3ccc4c(c3)OCO4)ccc2NS(C)(=O)=O)c1 [Compound 4, N-(3-((2,5-Dimethoxybenzyl)oxy)-4-(methylsulfonamido)phenyl)benzo[d][1,3]dioxole-5-carboxamide]
AR downregulation activity at 50 nM [1]: potent AR downregulation activity
AR downregulation activity at 100 nM [1]: significant AR downregulation activity
AR protein level [1]: significantly downregulate
mutated AR (AR-V7) level (AR-V7 in T98G cells): downregulate
fluorescence intensities of AR (AR in U87 cells): decreased
inhibition of in vitro chaperone function of HSP27 [2]: significantly inhibit
inhibition at 10 µM ([2]; read-out: inhibition of the chaperone function): > 50%
interference with DTT-induced insulin aggregation [2]: do not interfere
AR protein level [3]: significantly downregulate
fluorescence intensities of AR (AR in T98G cells): decreased
condition observation (signs of toxicity such as dehydration, acute pain, or distress) (Maximum-tolerated dose): do not show any sign of toxicity
body weight growth rate (Maximum-tolerated dose): no growth rate difference
hematology, profile of the blood (Maximum-tolerated dose): no change
tissue staining (H&E) of kidney, spleen, lung, liver, and heart (Maximum-tolerated dose): no substantial histological abnormalities
nude mice body weight (U87 xenograft tumor): not affected
tumor size (U87 xenograft tumor): significantly decreased
tumor weight (U87 xenograft tumor): significantly decrease
AR protein level in tumors (U87 xenograft tumor): significantly decreased

COc1ccc(OC)c(COc2cc(NC(=O)c3ccc([N+](=O)[O-])cc3)ccc2NS(C)(=O)=O)c1 [Compound 13, N-(3-((2,5-Dimethoxybenzyl)oxy)-4-(methylsulfonamido)phenyl)-4-nitrobenzamide]
AR downregulation activity at 100 nM [1]: significant AR downregulation activity

COc1ccc(OC)c(COc2cc(NC(=O)c3cccc(Br)c3)ccc2NS(C)(=O)=O)c1 [Compound 15, 3-Bromo-N-(3-((2,5-dimethoxybenzyl)oxy)-4-(methylsulfonamido)phenyl)benzamide]
AR downregulation activity at 100 nM [1]: significant AR downregulation activity

COc1ccc(OC)c(COc2cc(NC(=O)c3ccc(SC)cc3)ccc2NS(C)(=O)=O)c1 [Compound 19, N-(3-((2,5-Dimethoxybenzyl)oxy)-4-(methylsulfonamido)phenyl)-4-(methylthio)benzamide]
AR downregulation activity at 100 nM [1]: significant AR downregulation activity

COc1ccc(OC)c(COc2cc(NC(=O)c3ccc4ccccc4c3)ccc2NS(C)(=O)=O)c1 [Compound 26, N-(3-((2,5-Dimethoxybenzyl)oxy)-4-(methylsulfonamido)phenyl)-2-naphthamide]
AR downregulation activity at 50 nM [1]: potent AR downregulation activity
AR downregulation activity at 100 nM [1]: significant AR downregulation activity
AR protein level [1]: significantly downregulate
mutated AR (AR-V7) level (AR-V7 in T98G cells): downregulate
fluorescence intensities of AR (AR in U87 cells): decreased
inhibition of in vitro chaperone function of HSP27 [2]: significantly inhibit
interference with DTT-induced insulin aggregation [2]: do not interfere
AR protein level [3]: significantly downregulate
fluorescence intensities of AR (AR in T98G cells): decreased
condition observation (signs of toxicity such as dehydration, acute pain, or distress) (Maximum-tolerated dose): do not show any sign of toxicity
body weight growth rate (Maximum-tolerated dose): no growth rate difference
hematology, profile of the blood (Maximum-tolerated dose): no change
tissue staining (H&E) of kidney, spleen, lung, liver, and heart (Maximum-tolerated dose): no substantial histological abnormalities
nude mice body weight (U87 xenograft tumor): not affected
tumor size (U87 xenograft tumor): significantly decreased
tumor weight (U87 xenograft tumor): significantly decrease
AR protein level in tumors (U87 xenograft tumor): significantly decreased

CCCCCC(=O)Nc1ccc(NS(C)(=O)=O)c(OCc2cc(OC)ccc2OC)c1 [Compound 30, N-(3-((2,5-Dimethoxybenzyl)oxy)-4-(methylsulfonamido)phenyl)hexanamide]
activity in GBM cell growth inhibition (SAR wording) [4]: lower activity

COc1ccc(OC)c(COc2cc(NC(=O)c3ccc(OC(F)(F)F)cc3)ccc2NS(C)(=O)=O)c1 [Compound 33, N-(3-((2,5-Dimethoxybenzyl)oxy)-4-(methylsulfonamido)phenyl)-4-(trifluoromethoxy)benzamide]
AR downregulation activity at 100 nM [1]: significant AR downregulation activity

COc1ccc(OC)c(COc2cc(NC(=O)c3ccccc3C)ccc2NS(C)(=O)=O)c1 [Compound 34, N-(3-((2,5-Dimethoxybenzyl)oxy)-4-(methylsulfonamido)phenyl)-2-methylbenzamide]
AR downregulation activity at 100 nM [1]: significant AR downregulation activity

COc1ccc(OC)c(COc2cc(NC(=O)c3cccs3)ccc2NS(C)(=O)=O)c1 [Compound 35, N-(3-((2,5-Dimethoxybenzyl)oxy)-4-(methylsulfonamido)phenyl)thiophene-2-carboxamide]
AR downregulation activity at 100 nM [1]: significant AR downregulation activity
activity in GBM cell growth inhibition (SAR wording) [4]: lower activity

COc1ccc(OC)c(COc2cc(NC(=O)c3ccno3)ccc2NS(C)(=O)=O)c1 [Compound 36, N-(3-((2,5-Dimethoxybenzyl)oxy)-4-(methylsulfonamido)phenyl)isoxazole-5-carboxamide]
AR downregulation activity at 100 nM [1]: significant AR downregulation activity
activity in GBM cell growth inhibition (SAR wording) [4]: lower activity

COc1ccc(OC)c(COc2cc(NC(=O)CCCC(=O)Nc3ccc(NS(C)(=O)=O)c(OCc4cc(OC)ccc4OC)c3)ccc2NS(C)(=O)=O)c1 [Compound 37, N1,N5-Bis(3-((2,5-dimethoxybenzyl)oxy)-4-(methylsulfonamido)phenyl)glutaramide]
AR downregulation activity at 100 nM [1]: significant AR downregulation activity
activity in GBM cell growth inhibition (SAR wording) [4]: poor activity

COc1ccc(OC)c(COc2cc(NC(=O)COCC(=O)Nc3ccc(NS(C)(=O)=O)c(OCc4cc(OC)ccc4OC)c3)ccc2NS(C)(=O)=O)c1 [Compound 38, 2,2′-Oxybis(N-(3-((2,5-dimethoxybenzyl)oxy)-4-(methylsulfonamido)phenyl)acetamide)]
activity in GBM cell growth inhibition (SAR wording) [4]: poor activity

COc1ccc(OC)c(COc2cc(NC(=O)OCCOC(=O)Nc3ccc(NS(C)(=O)=O)c(OCc4cc(OC)ccc4OC)c3)ccc2NS(C)(=O)=O)c1 [Compound 39, Ethane-1,2-diylbis((3-((2,5-dimethoxybenzyl)oxy)-4-(methylsulfonamido)phenyl)carbamate)]
activity in GBM cell growth inhibition (SAR wording) [4]: poor activity

COc1ccc(OC)c(COc2cc(NC(=O)OCCOCCOCCOC(=O)Nc3ccc(NS(C)(=O)=O)c(OCc4cc(OC)ccc4OC)c3)ccc2NS(C)(=O)=O)c1 [Compound 40, (Ethane-1,2-diylbis(oxy))bis(ethane-2,1-diyl)bis((3-((2,5-dimethoxybenzyl)oxy)-4-(methylsulfonamido)phenyl)carbamate)]
activity in GBM cell growth inhibition (SAR wording) [4]: poor activity

COc1ccc(OC)c(COc2cc(NC(=O)c3ccc(NC(=O)COCC(=O)Nc4ccc(C(=O)Nc5ccc(NS(C)(=O)=O)c(OCc6cc(OC)ccc6OC)c5)cc4)cc3)ccc2NS(C)(=O)=O)c1 [Compound 42, 4,4′-((2,2′-Oxybis(acetyl))bis(azanediyl))bis(N-(3-((2,5-dimethoxybenzyl)oxy)-4-(methylsulfonamido)phenyl)benzamide)]
activity in GBM cell growth inhibition (SAR wording) [4]: poor activity
